Screening results (PubChem)
An excerpt weighted towards active compounds, which were near 11% of everything screened.
D1 mod: D1 CRE-luciferase signal change, two-sided – cell-based, HEK293 D1, dopamine EC30, D1 allosteric modulator project, primary screen | D(1A) dopamine receptor (Homo sapiens), P21728 | dopamine EC30 potentiation; actives deviate in either direction | B-score at 10 µM | actives 5.9% (n = 58,000);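 active = luminescence count or its row- and column-corrected plate score outside the 99.7% band of the plate's sample wells, on either side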
S1P3 agonist: human S1P3 receptor agonists, primary screen, cell-based, primary and confirmation, NFAT-BLA reporter; S1P3 NFAT-BLA reporter cells, agonism, FRET ratio; relative to 1 µM S1P, basal subtracted; activation, % at 4.5 µM; actives 0.1% (n = 60,000); AID 373, 2006;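 active = activation above the screen-wide mean plus 3 SD, cut at about 4.5% in these data, passing the limit was not always enough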
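Material: Human S1P3 NFAT-BLA reporter CHO cells | Incubation: Overnight plating, 4 h compound 37 °C, 2 h substrate RT | Signal: FRET β-lactamase substrate fluorescence, excitation 405 nm, 460/535 nm emission ratio, background-subtracted | Compound: 4.5 µM final, single dose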
S1P1 ag pot: S1P1 agonists and agonism potentiators, primary screen, cell-based, primary and confirmation screens, CRE-bla reporter. Sphingosine 1-phosphate receptor 1 (Homo sapiens), P21453. S1P1 CRE-bla cells, forskolin, beta-lactamase FRET, potentiator mode; S1P1 agonist co-added at EC20, 2 nM; 100% = saturating reference agonist, 0% = basal. activation, % at 9.5 µM. AID 449, 2006. actives 0.57% (n = 56,000);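 active = activation above a cutoff set at the mean activation of all tested compounds plus 3 SD, cut at about 54% in these data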;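 note: forskolin at 4 µM as EC80 and the EC20 agonist is SEW2871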
Target sequence (P21453 whole entry, looked up): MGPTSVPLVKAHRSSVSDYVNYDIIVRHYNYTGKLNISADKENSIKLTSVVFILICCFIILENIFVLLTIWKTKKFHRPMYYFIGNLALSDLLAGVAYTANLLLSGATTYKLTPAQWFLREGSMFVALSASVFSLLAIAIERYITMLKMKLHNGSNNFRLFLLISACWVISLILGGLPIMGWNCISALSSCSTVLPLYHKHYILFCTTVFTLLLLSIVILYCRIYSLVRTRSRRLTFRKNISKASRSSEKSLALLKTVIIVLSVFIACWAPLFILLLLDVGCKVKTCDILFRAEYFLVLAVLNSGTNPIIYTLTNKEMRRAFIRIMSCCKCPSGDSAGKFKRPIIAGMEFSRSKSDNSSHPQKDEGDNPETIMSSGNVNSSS
TNAP act DEA: human TNAP enzyme activators, primary screen, biochemical, luminescent, intermediate phosphate acceptor level; Alkaline phosphatase, tissue-nonspecific isozyme (Homo sapiens), P05186; purified TNAP, CDP-star luminescence, 100 mM DEA, 30 min; active compounds read high; scale: 0 levamisole-inhibited, 1 vehicle-only enzyme; activation factor at 20 µM; 64,000 tested, under 10 active; AID 813, 2007;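 active = activation factor of at least 2 at 20 µM, relative to controls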
M1 antag: antagonists of rat M1 muscarinic receptor; Muscarinic acetylcholine receptor M1 (Rattus norvegicus), P08482; CHO-M1 cells, Fluo-4 calcium, ACh EC80 antagonist mode; active compounds read low; B-score at 10 µM; actives 3.4% (n = 64,000); AID 628, 2007;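 active = calcium fluorescence response, raw or row-and-column corrected B-score, differing from the plate sample mean either way at a set confidence level, mostly lower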
M1 agonist: M1 muscarinic receptor agonists, primary screen, CHO-M1 cells, Fluo-4 calcium, agonist mode. B-score at 10 µM. actives 3% (n = 64,000). Fluo-4 calcium fluorescence; active compounds read high. AID 626, 2007;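 active = fluorescence rise, raw or as B-score row- and column-corrected plate score, outside the 99.7% band of its plate's samples, either direction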
Large screens that a line does not name were inactive.

Cc1nnc(NC(=O)c2sc3ccccc3c2Cl)s1	D1 mod -6.4
CCN1CCN(C(=O)C2CCN(Cc3nc(-c4ccc(Cl)cc4)oc3C)CC2)CC1	none
CN(Cc1ccccc1)Cc1c[nH]c2ccccc12	D1 mod -4.5
CCOc1cc(N2CCOCC2)c(OCC)cc1NC(=O)c1nc2nccc(C)n2n1	M1 agonist 4.86
COc1cc2nc(N(C)C)nc(N)c2cc1OC	D1 mod -4.64
COc1cccc(C(=O)Nc2nc(-c3ccc(S(=O)(=O)N4CCOCC4)cc3)cs2)c1	D1 mod -3.3 (no result: S1P1 ag pot)
Cc1[nH]n2c(=O)cc(C(C)(C)C)nc2c1-c1ccccc1	TNAP act DEA 2
CCOC(=O)C1CCCN(C(=O)c2cn(C)c3ccc(S(=O)(=O)N(C)C)cc3c2=O)C1 (stereo not given)	M1 antag 0.97
COc1ccc2cc(S(=O)(=O)N3CCCCC3)ccc2c1S(=O)(=O)N1CCCCC1	none
Cc1cc(NC(=O)CSc2nc3ccccc3c(=O)n2CCCC(=O)NCc2ccco2)n[nH]1	none (no result: S1P3 agonist, S1P1 ag pot)
COc1ccccc1OCc1ccc(C(=O)n2nc(C)c(Cl)c2C)o1	none
N#Cc1ccc(NC(=O)c2cc3cc4c5c(c3oc2=N)CCCN5CCC4)cc1	M1 agonist 166
CNc1cccccc1=S	none
CCN(CCCNS(=O)(=O)c1ccc2c(c1)CCN2C(C)=O)c1cccc(C)c1	none
O=C(Cc1ccc(-n2cnnn2)cc1)NC12CC3CC(CC(C3)C1)C2	none
CCC(COC(=O)Nc1cccc(C)c1)NC(=O)OCC(C)C (stereo not given)	none
CCOC(=O)c1c(C)n(C)c2ccc(OCC(O)CN3CCN(C)CC3)cc12 (stereo not given)	none (no result: D1 mod)
O=C(NCCOc1ccccc1)c1ccc2c(c1)OCO2	D1 mod -7.5
Cn1c(=O)cc(NCc2ccccc2)[nH]c1=O	none (no result: D1 mod)
Cc1ccc(CNc2nc3ccccc3s2)s1	D1 mod -2.4
COc1ccc(C(=O)N2CCCCC2)cc1S(=O)(=O)Nc1ccccc1	none (no result: D1 mod)
O=C(NCCCN1CCOCC1)c1ccc(CS(=O)(=O)Cc2ccc(Cl)cc2)o1	none
COc1ccc(C(=O)Nc2cccc(OC)c2)cc1	D1 mod -3.7
CCN(CC)CCCN(Cc1cc2cc3c(cc2[nH]c1=O)OCCO3)C(=O)Nc1ccc(F)cc1	none
Cc1ccc2c(C)nc(NC3=NCN(CCc4ccccc4)CN3)nc2c1	M1 antag -12.6
CC1CCCN(C(=O)C2CCN(S(=O)(=O)c3cccc4cccnc34)CC2)C1 (stereo not given)	none (no result: D1 mod)
Cc1ccc(NC(=O)C2CCCN2C(=O)Oc2ccccc2)cc1 (stereo not given)	none
CS(=O)(=O)N1Cc2ccccc2CC1C(=O)Nc1ccccc1C(N)=O (stereo not given)	none (no result: S1P3 agonist, S1P1 ag pot)
Cc1nc2sc(-c3ccccc3)cc2c(=O)n1-n1cccc1	S1P1 ag pot 59.9
COc1ccc(C2C(C(=O)NCCN3CCOCC3)c3ccccc3C(=O)N2C2CCCCC2)cc1 (stereo not given)	none
Cc1cc(C)n(S(=O)(=O)c2cc(C(=O)O)c(Cl)cc2Cl)n1	M1 antag 2.27 (no result: S1P1 ag pot)
Nc1c2c(nc3ccn(Cc4ccccc4)c(=O)c13)CCC2	D1 mod -3.2
CCOC(=O)CC(=O)Nc1nc2ccccc2s1	none (no result: M1 antag, M1 agonist)
CCCCCOC(=O)CSc1nc2c(c(=O)[nH]c(=O)n2C)n1Cc1ccc(Cl)cc1	none
O=C1NC(=S)S/C1=C1\Sc2ccccc2N1CCCS(=O)(=O)O	D1 mod -2.9
CC1(C)CC2CC(C)(CN2C(=O)C23CCC(C)(C(=O)O2)C3(C)C)C1 (stereo not given)	none (no result: S1P1 ag pot)
CC(=O)c1cccc(NC(=O)N2CCCC2C(=O)NC2CCCCC2)c1 (stereo not given)	none
CC1CC=C2C(C#N)=C(N)C(C#N)(C#N)C(c3cccs3)C2C1 (stereo not given)	M1 agonist 11.6 (no result: S1P3 agonist, S1P1 ag pot)
CCn1c(SCC(=O)c2ccc(CNC(C)=O)o2)nnc1-c1cccs1	M1 antag 2.01
CCOC(=O)c1c(NC(=O)CSc2nnc(CNc3ccc(F)cc3)o2)sc(C)c1C	D1 mod -4.5
CCOC(=O)c1c(NC(=O)CN2CCOCC2)sc2c1CCCC2	none
CCn1ncc(C2=NOC(C(=O)Nc3c(C)nn(Cc4ccc(F)cc4)c3C)C2)c1C (stereo not given)	M1 agonist -2.47
Cc1cccc2cc(C#N)c(NCCNS(=O)(=O)c3ccc4c(c3)OCCO4)nc12	none
COc1ccccc1N1CCN(CCC(=O)Nc2ccc3c(c2)OCO3)CC1	D1 mod -2.18 (no result: S1P3 agonist, S1P1 ag pot, M1 antag, M1 agonist)
Cc1nc(N2CCC(C)CC2)c2c(C)c(C(=O)O)sc2n1	none
CNC(=O)c1cc2c(=O)n3cc(C)ccc3nc2n(C(C)C)c1=N	M1 agonist 17
O=C(Nc1nc(-c2nc3ccccc3s2)cs1)c1ccc(S(=O)(=O)N2CCOCC2)cc1	S1P1 ag pot 109
CNC(=O)c1cc2c(=O)n3cc(C)ccc3nc2n(Cc2ccco2)c1=N	none
COc1ccc(C2SCC(=O)N2c2c(C)n(C)n(-c3ccccc3)c2=O)c(OC)c1 (stereo not given)	none
COC(=O)c1cc2c(=O)n3ccccc3nc2n(Cc2cccnc2)c1=N	none (no result: S1P1 ag pot)
O=S(=O)(Nc1ccc(N2CCCCC2)cc1)c1cccs1	none
COc1ccc(Cn2c(C)nc3c(c2=O)c2nc4ccccc4nc2n3Cc2ccco2)cc1	D1 mod 7.6
CC(C)(C)NC(=O)Nc1ccc2nccnc2c1	none
Cn1c(C(=O)NCCCN2CCN(c3ccccc3F)CC2)cc2c(=O)n(C)c3ccccc3c21	D1 mod -2.6
O=C(CN1CCOCC1)Nc1ccccc1-c1ccccc1	none
COC(C)(C)[C@]12CC(O)(c3ccccc3)ON1[C@H]1CCCCC1N2O (stereo not given in full)	none
COc1ccccc1N1CCN(C/C(C)=C/c2ccccc2)CC1	D1 mod -3.63
N#CC1=C(N)C(C#N)(C#N)C2(C(=O)Nc3ccccc32)C2CCCC=C12 (stereo not given)	D1 mod -6.24 (no result: M1 antag, M1 agonist)
Cn1c(NC(=O)c2cc(Cl)ccc2Cl)cc(=O)n(C)c1=O	none
O=C(Nc1ccc2nsnc2c1)c1ccc2c(c1)OCO2	D1 mod -4
O=C(CCCCn1c(=O)c2ccccc2n(Cc2ccc(F)cc2Cl)c1=O)NCc1ccco1	D1 mod 14.3 (no result: S1P3 agonist, S1P1 ag pot)
CCOc1ccccc1NC(=O)CSc1nnc(Cn2c(=O)sc3ccccc32)n1C	none (no result: D1 mod)
CN(C)CCn1c(C(=O)Nc2ccccc2)cc2ccccc21	D1 mod -2.74
COc1ccc(NC(=O)NCCCN2CCN(c3cc(C)ccc3C)CC2)cc1	D1 mod -6.1
CCCNC(=O)c1c(N)n(-c2cc(OC)cc(OC)c2)c2nc3ccccc3nc12	none
Cc1cccc(-c2c3c(=O)n(C)c(=O)n(C)c3c3c(C)cc(C)nn23)c1	D1 mod 3.59
